# From PubChem BioAssay
# UPR CHOP act: activators of apoptotic CHOP UPR arm, primary screen, cell-based, CHO-CHOP luciferase reporter, luminescence, uHTS | UPR activation; percent of tunicamycin response over DMSO baseline | activation, % at 10 µM | 330,000 tested, 0.34% active | AID 449763, 2010;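 active means at 10 µM dose, activation of 40% or more, normalized to positive control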;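 further: 100% = tunicamycin at 10 µg/mL and 0% = DMSO alone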
#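 System: CHO-CHOP luciferase reporter cell line; amount: 500 cells/well; buffer or medium: F12 medium containing 10% fetal bovine serum; incubation: 6 h compound exposure at 37 °C after overnight seeding; measured by: luciferase luminescence after 10 min with Steady-Glo reagent; evaluation: % reporter activation, DMSO baseline versus tunicamycin full activation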
# UCH37 DUB inh: inhibitors of human UCH37 deubiquitinase, primary screen, biochemical, Ub-AMC cleavage, fluorescence | Ubiquitin carboxyl-terminal hydrolase isozyme L5 (Homo sapiens), Q9Y5K5 | purified proteasome/UCH37 | inhibition, % (test concentration not listed) | 330,000 tested, 0.33% active | AID 588478, 2011;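 active means mean inhibition over replicate wells above about 20%, limit read from the data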;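 further: 0% = compound-free wells with enzyme and 100% = wells lacking proteasome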
# Target sequence (Q9Y5K5 whole entry, looked up): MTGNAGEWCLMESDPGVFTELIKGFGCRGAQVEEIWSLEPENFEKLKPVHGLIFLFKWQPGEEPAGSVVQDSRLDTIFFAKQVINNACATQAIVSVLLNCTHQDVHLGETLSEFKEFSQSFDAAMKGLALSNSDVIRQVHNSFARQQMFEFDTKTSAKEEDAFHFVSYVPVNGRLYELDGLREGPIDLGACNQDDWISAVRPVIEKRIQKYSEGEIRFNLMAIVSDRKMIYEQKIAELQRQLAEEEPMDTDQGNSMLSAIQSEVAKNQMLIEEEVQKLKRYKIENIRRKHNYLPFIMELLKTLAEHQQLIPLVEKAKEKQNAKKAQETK
#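 Material: human UCH37 enzyme supplied as purified proteasome complex / Amount: 0.15 nM proteasome as dispensed / Buffer or medium: pH 7.4 Tris-HCl (50 mM) with ovalbumin, ATP-MgCl2, DTT / Times: preincubation 30 min, reaction 25 min, room temperature / Technique: AMC fluorescence from Ub-AMC cleavage, excitation 355 nm, emission 460 nm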
# Fh CTSL1 inh: Fasciola hepatica cathepsin L1 inhibitors, primary screen, counter-screen for PFM18AAP inhibitor project, biochemical, QFRET, fluorogenic peptide substrate; 300,000 tested, 0.49% active; AID 1906, 2009; recombinant F. hepatica cathepsin L1, Z-Leu-Arg-MCA fluorescence; inhibition, % at 5.96 µM;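 active means inhibition above the mean of all tested compounds plus 3 SD, set per screening campaign, cut at about 17% in these data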;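 further: 0% = plate median of test compound wells and 100% = 1 µM Z-Phe-Ala-diazomethylketone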
# XBP1 UPR activ: activators of adaptive XBP1 UPR arm, primary screen, cell-based, CHO-XBP1 luciferase reporter, luminescence, uHTS; 330,000 tested, 0.33% active; IRE1-XBP1 UPR activation; percent of tunicamycin response, DMSO as zero; activation, % at 20 µM;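 active means versus positive control, 20 µM dose yields 30% or more activation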;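 further: 100% = tunicamycin at 10 µg/mL and 0% = DMSO only wells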
#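 Assay system: IRE1-XBP1 luciferase reporter CHO line. Input: 1000 cells/well. Buffer or medium: F12 with 10% serum. Doses: 20 µM, 1% DMSO. Times: overnight seeding at 37 °C, 6 h compound treatment at 37 °C. Technique: Steady-Glo luciferase glow luminescence, 10 min after reagent addition.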
# CHOP inhibitor: inhibitors of CHOP promoter induction, primary screen, cell-based, unfolded protein response, luciferase reporter | AID 2732, 2010 | inhibition, % at 10 µM | CHO-K1 CHOP-promoter luciferase, tunicamycin-induced, 15-18 h | 220,000 tested, 3.8% active;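 active means compounds that reduced the stress-induced luciferase reporter signal by more than about 70% of percent inhibition, limit read from the data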;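 further: 0% = tunicamycin plus vehicle and 100% = wells without tunicamycin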
# UPR CHOP confirm: activators of apoptotic CHOP UPR arm, confirmation, cell-based, CHO-CHOP luciferase reporter, single concentration; shares compounds with UPR CHOP act; CHO-CHOP cells, CHOP-luciferase reporter luminescence; percent of tunicamycin response, DMSO as zero; activation, % at 10 µM; 1,000 tested, 64% active; in the data active means activation above about 33%;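 further: 0% = DMSO wells and 100% = tunicamycin 10 µg/mL wells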
# * hit, by the source's call; i = inactive; . = no result given. The entries come from a sample that favours hits as a whole.
SMILES,UPR CHOP act,UCH37 DUB inh,Fh CTSL1 inh,XBP1 UPR activ,CHOP inhibitor,UPR CHOP confirm
CC(=O)C(=NNc1ccccc1C)N1CCOCC1,.,8,.,.,.,.
C/C(=N\NC(=O)C(C)Oc1ccc([N+](=O)[O-])cc1)c1ccccn1 (stereo unspecified),67*,.,0,7,70,42*
COc1cc(/C=C/C(=O)c2ccc([N+](=O)[O-])o2)ccc1O,94*,3,1,-6,.,-6
O=C(Nc1ccc(-c2nc3ncccc3o2)cc1)c1ccc([N+](=O)[O-])o1,313*,.,11,18,.,135*
CNc1sc(C(=O)c2cccs2)c(N)c1-c1nc2ccccc2s1,7,1,2,1,-11,.
C[C@H]1CN([C@@H](C)CO)C(=O)c2cccc(NC(=O)Nc3ccc(C(F)(F)F)cc3)c2O[C@@H]1CN(C)C(=O)Nc1ccc(F)cc1,5,2,.,6,.,.
Cn1ncc(C#N)c1N=CN1CCCC1,.,5,.,.,.,.
CC(C)c1ccc(N2C(=O)CC(Sc3nc4ccccc4o3)C2=O)cc1 (stereo unspecified),199*,2,0,-6,35,95*
COc1cc(OC)cc(C(=O)NC(=S)Nc2cc3oc4ccccc4c3cc2OC)c1,101*,3,-3,15,53,74*
COc1ccc(NC(=O)COc2ccc(C=NNC(=O)c3cccnc3)cc2OC)cc1,.,4,.,.,.,.
CON=Cc1cccn1-c1nccc(N(C)C)c1C#N,.,7,.,.,.,.
CCSC1(SCC)N=C(N)C2(C#N)C(c3ccc(OC)c(OC)c3OC)C12C#N (stereo unspecified),214*,1,2,20,-13,307*
C[C@H](NC(=O)c1[nH]cnc1C(=O)Nc1ccccc1)C(=O)OC(C)(C)C,2,2,1,-5,48,.
COc1ccc(/C=C/C(=O)c2ccc([N+](=O)[O-])o2)cc1OC,82*,2,5,-8,.,-1
Oc1c(CN2CCCCC2)cc(Br)c2cccnc12,88*,8,-3,26,.,125*
O=C(Nc1ccc2oc(-c3ccc4ccccc4c3)nc2c1)c1ccc2c(c1)OCCO2,40*,-207,2,200*,9,105*
C/C(=N\NC(=O)c1ccc(Cl)cc1)c1ccccn1,407*,.,-5,2,.,403*
Cc1ccc(NC(=O)Cn2ncc(Cl)c(Cl)c2=O)cc1S(=O)(=O)N1CCCCC1,88*,4,.,-8,.,57*
CC(C)[C@H](NC(=O)OC(C)(C)C)c1nnc(S(=O)(=O)Cc2c(F)cccc2Cl)o1,134*,5,41*,-5,.,95*
COC(=O)c1ccc(CSc2nc3ccccc3o2)cc1,-3,0,0,-1,44,.
CCN(CC)C(=O)CSc1nc2ccc(NC(=O)CSc3nnc(COc4ccccc4C)n3C)cc2s1,-4,4,-5,-1,56,.
CCOC(=O)c1cnc(-n2nc(C)cc2C)nc1NC(C)c1ccccc1 (stereo unspecified),73*,-3,5,30,43,29
C=CCc1cccc(/C=N/NC(=O)c2ccccc2OC)c1O,127*,.,-2,3,-37,2
CCn1c(CSc2nc3ccccc3s2)nnc1SCC(=O)c1ccc(O)c(O)c1,47*,6,-2,12,32,0
O=C(CN1CCCCCC1)NN=Cc1cccs1,.,1,.,.,.,.
SMILES,UPR CHOP act,UCH37 DUB inh,Fh CTSL1 inh,XBP1 UPR activ,CHOP inhibitor,UPR CHOP confirm
Cc1ccc(C(=O)NN=Cc2ccc(OC(=O)c3cccs3)cc2)cn1,.,-3,.,.,.,.
Cn1cccc1C=NN1CCN(c2ccccc2)CC1,.,3,.,.,.,.
CC(=O)Oc1c(Cl)cc(Cl)cc1/C=C/c1ccc2ccccc2n1,3,-6,5,5,17,.
O=C(NCCc1ccc(F)cc1)c1coc(=O)c(Br)c1,125*,2,4,-8,.,88*
CCn1c(SCC(=O)NCc2ccccc2)nc2ccccc2c1=O,0,1,3,-2,7,.
CON=C(Cn1ncc(N2CCCC2)c(Br)c1=O)c1ccc(Cl)cc1,.,3,.,.,.,.
CC1O[C@@H](OC2C(COC3OC(CO)C(O)[C@H](O)C3O)OC(OC3CC[C@]4(C)C(CC[C@@]5(C)[C@@H]4CC=C4[C@@H]6CC(C)(C)CC[C@]6(CO)C(O)C[C@]45C)C3(C)C)C(O)C2O)C(O)C(O)C1O (stereo partly specified),6,0,.,-1,.,.
O=C(/C=C\c1ccc(-c2ccccc2)o1)c1ccccc1,79*,-1,66*,10,52,4
Cc1nc2sc(C(c3ccco3)N3CCN(c4ccccc4F)CC3)c(O)n2n1 (stereo unspecified),2,6,-4,-4,15,.
N#CC(C#N)=C1C=CC=CN1/C(=C\c1ccccc1)C(=O)c1cccs1,122*,-17,-2,-6,44,119*
COc1ccc(C2/C(=C(/O)c3ccccc3)C(=O)C(=O)N2CCCN2CCOCC2)cc1 (stereo unspecified),3,10,3,0,.,.
COc1cc2c(cc1OC)C1Cc3ccc(OC)c(OC)c3CN1CC2 (stereo unspecified),0,4,-3,2,12,.
O=C(CN1C(=O)/C(=C\c2cccc(F)c2)Oc2ccccc21)N1CCN(c2ccccn2)CC1,1,i,-1,0,18,.
Oc1c(CN2CCc3ccccc3C2)cc(Cl)c2cccnc12,86*,4,0,21,.,325*
O=C(Nc1ccc2oc(-c3ccncc3)nc2c1)c1ccc([N+](=O)[O-])o1,162*,2,23*,15,.,46*
CC(C)c1nc(NCc2ccccc2)c(C#N)c2c1CCCC2,2,-40,2,4,-4,.
COCc1ccc(O)c2ncccc12,43*,3,-4,37*,82*,73*
CCNC(=S)NN=Cc1ccc(C(=O)O)cc1,.,6,.,.,.,.
O=C(NN=Cc1ccc([N+](=O)[O-])cc1)c1cc(C2CC2)[nH]n1,.,7,.,.,.,.
O=C1Nc2ccccc2C1(O)CC(=NO)c1ccccc1 (stereo unspecified),.,3,.,.,.,.
Cn1ccnc1C(O)c1ccccc1 (stereo unspecified),1,-2,1,1,-9,.
S=C(Nc1ccccc1)c1ccccn1,117*,1,2,29,-86,149*
Cc1cc(C)nc(NN=Cc2ccncc2)n1,.,6,.,.,.,.
Cc1oc(N=Cc2cccc3ccccc23)c(C#N)c1C,.,0,.,.,.,.
CC(/C=C/c1ccco1)=NNC(=O)Cc1cccs1,.,4,.,.,.,.
N#CC12COC3(CCCCC3C1(C#N)C#N)OC2=N (stereo unspecified),46*,-10,1,-2,-82,43*
